{"source": "ChEMBL document CHEMBL1131066", "about": "“2-Substituted aminopyrido[2,3-d]pyrimidin-7(8H)-ones. structure-activity relationships against selected tyrosine kinases and in vitro and in vivo anticancer activity” (J Med Chem, 1998)", "key": {"C6 [1]": {"tested_on": "C6", "assay": "C6 cell growth in soft agar with continuous treatment", "type": "functional, cell-based, Rattus norvegicus", "conditions": "Rattus norvegicus, C6", "outline": "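C6 rat glioma cells (F10 Ham's with 15% horse serum, 2.5% fetal calf serum) exposed 3 days to a concentration series, then plated in soft agar with compound still present at the same concentration; colonies stained and counted after two weeks. IC50; mean of two experiments, each in duplicate.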"}, "C6 [2]": {"tested_on": "C6", "assay": "Inhibition of C6 cell proliferation in sulforhodamine B assay", "type": "functional, cell-based, Rattus norvegicus", "conditions": "Rattus norvegicus, C6", "outline": "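C6 rat glioma cells (F10 Ham's, 15% horse serum, 2.5% fetal calf serum) seeded and allowed 24 h to attach, then given serial 2-fold compound dilutions; 4 d at 37 °C, 5% CO2; growth read by sulforhodamine B staining. IC50; mean of two experiments, each in triplicate.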"}, "SK-OV-3 [3]": {"tested_on": "SK-OV-3", "assay": "Difference in days for treated (T) and control (C) SK-OV-3 cell tumors to reach 750 mg in mice at 20.3 mg/kg peroral dose, days 20-34 administration", "type": "functional", "conditions": "route oral", "outline": "(§1)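 Nude mice (NCr nu/nu), 18–22 g, 6–8 per group, randomized and implanted with serially passaged tumor fragments in the right axilla on day 0. Dosed by average cage weight. Vehicle was 50 mM sodium lactate buffer, pH 4.0, or a 0.5% methyl cellulose suspension for one compound. Cisplatin was given in saline. T − C is the difference in days for treated and control tumors to reach 750 mg.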"}, "Mus musculus [4]": {"tested_on": "Mus musculus", "assay": "Difference in days for treated (T) and control (C) PDGF-transfected fibroblast tumors to reach 750 mg in mice at 15 mg/kg peroral dose, days 1-15 administration", "type": "functional", "conditions": "route oral", "outline": "as §1"}, "HT-29 [5]": {"tested_on": "HT-29", "assay": "Difference in days for treated (T) and control (C) HT-29 cell tumors to reach 750 mg in mice at 10.2 mg/kg peroral dose, days 15-29 administration", "type": "functional", "conditions": "route oral", "outline": "as §1"}, "MCF7 [6]": {"tested_on": "MCF7", "assay": "Difference in days for treated (T) and control (C) MCF-7 cell tumors to reach 750 mg in mice at 12 mg/kg peroral dose, days 1-15 administration", "type": "functional", "conditions": "route oral", "outline": "as §1"}, "C6 [7]": {"tested_on": "C6", "assay": "Difference in days for treated (T) and control (C) C6 glioma cell tumors to reach 750 mg in mice at 10 mg/kg peroral dose, days 1-15 administration", "type": "functional", "conditions": "route oral", "outline": "as §1"}, "COLO 205 [8]": {"tested_on": "COLO 205", "assay": "Net reduction in tumor burden between first and last treatments of COLO 205 cell tumors in mice at 10 mg/kg peroral dose, days 14-28 administration", "type": "functional", "conditions": "route oral", "outline": "(§2)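 NCr nu/nu nude mice (18–22 g, 6–8 per group, randomized) had tumor fragments, kept by serial passage in nude mice, implanted in the right axilla on day 0. Mice were dosed by average cage weight on the listed days, over a range from toxic to ineffective doses. Vehicle was 50 mM sodium lactate pH 4.0 or 0.5% methyl cellulose suspension. Net log cell kill was taken between first and last treatments.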"}, "COLO 205 [9]": {"tested_on": "COLO 205", "assay": "Difference in days for treated (T) and control (C) COLO 205 cell tumors to reach 750 mg in mice at 10 mg/kg peroral dose, days 14-28 administration", "type": "functional", "conditions": "route oral", "outline": "as §1"}, "HT-29 [10]": {"tested_on": "HT-29", "assay": "Net reduction in tumor burden between first and last treatments of HT-29 cell tumors in mice at 10.2 mg/kg peroral dose, days 15-29 administration", "type": "functional", "conditions": "route oral", "outline": "as §2"}, "MCF7 [11]": {"tested_on": "MCF7", "assay": "Net reduction in tumor burden between first and last treatments of MCF-7 cell tumors in mice at 12 mg/kg peroral dose, days 1-15 administration", "type": "functional", "conditions": "route oral", "outline": "as §2"}, "SK-OV-3 [12]": {"tested_on": "SK-OV-3", "assay": "Net reduction in tumor burden between first and last treatments of SK-OV-3 cell tumors in mice at 20.3 mg/kg peroral dose, days 20-34 administration", "type": "functional", "conditions": "route oral", "outline": "as §2"}, "Mus musculus [13]": {"tested_on": "Mus musculus", "assay": "Net reduction in tumor burden between first and last treatments of PDGF-transfected fibroblast cells in mice at 15 mg/kg peroral dose, days 1-15 administration", "type": "functional", "conditions": "route oral", "outline": "as §2"}, "A-431 [14]": {"tested_on": "A-431", "assay": "Net reduction in tumor burden between first and last treatments in A431 cell tumors in mice at 20 mg/kg peroral dose, days 7-21 administration", "type": "functional", "conditions": "route oral", "outline": "as §2"}, "C6 [15]": {"tested_on": "C6", "assay": "Net reduction in tumor burden between first and last treatments of C6 glioma cell tumors in mice at 10 mg/kg peroral dose, days 1-15 administration", "type": "functional", "conditions": "route oral", "outline": "as §2"}, "C6 [16]": {"tested_on": "C6", "assay": "Net reduction in tumor burden between first and last treatments of C6 glioma cell tumors in mice at 5 mg/kg peroral dose, days 1-15 administration", "type": "functional", "conditions": "route oral", "outline": "as §2"}, "A-431 [17]": {"tested_on": "A-431", "assay": "Difference in days for treated (T) and control (C) A431 cell tumors to reach 750 mg in mice at 20 mg/kg peroral dose, days 7-21 administration", "type": "functional", "conditions": "route oral", "outline": "as §1"}, "SK-OV-3 [18]": {"tested_on": "SK-OV-3", "assay": "Weight change of SK-OV-3 cell tumors in mice at 20.3 mg/kg peroral dose, days 20-34 administration", "type": "functional", "conditions": "route oral", "outline": "(§3)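 Nude mice (NCr nu/nu, 18–22 g, 6–8 per group) were randomized and implanted with serially passaged tumor fragments in the right axilla on day 0. Oral dosing was based on average cage weight, on the days stated, over a dose range from toxic to ineffective. Vehicle was 50 mM sodium lactate buffer, pH 4.0, or 0.5% methyl cellulose suspension. Host weight change is reported as maximum treatment-related loss.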"}, "Mus musculus [19]": {"tested_on": "Mus musculus", "assay": "Weight change of PDGF-transfected fibroblast cells in mice at 15 mg/kg peroral dose, days 1-15 administration", "type": "functional", "conditions": "route oral", "outline": "as §3"}, "MCF7 [20]": {"tested_on": "MCF7", "assay": "Weight change of MCF-7 tumor cells in mice at 12 mg/kg peroral dose, days 1-15 administration", "type": "functional, organism-based", "parameters": "dose 12 mg/kg", "outline": "(§4)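 Tumor-bearing nude mice (NCr nu/nu, 18–22 g, 6–8 per group) were implanted in the right axilla with tumor fragments on day 0 and dosed by average cage weight. Vehicle was 50 mM sodium lactate pH 4.0, or 0.5% methyl cellulose suspension; cisplatin was given in saline. Host body weight change is given as the maximum treatment-related weight loss.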"}, "A-431 [21]": {"tested_on": "A-431", "assay": "Weight change of A431 cell tumor in mice at 20 mg/kg peroral dose, days 7-21 administration", "type": "functional", "conditions": "route oral", "outline": "as §4"}, "C6 [22]": {"tested_on": "C6", "assay": "Weight change of C6 glioma cell tumor in mice at 10 mg/kg peroral dose, days 1-15 administration", "type": "functional, organism-based", "parameters": "dose 10 mg/kg", "outline": "as §4"}, "C6 [23]": {"tested_on": "C6", "assay": "Weight change of C6 glioma tumor cells in mice at 5 mg/kg peroral dose, days 1-15 administration", "type": "functional, Mus musculus", "conditions": "route oral", "outline": "as §4"}, "COLO 205 [24]": {"tested_on": "COLO 205", "assay": "Weight change of COLO 205 tumor cells in mice at 10 mg/kg peroral dose, days 14-28 administration", "type": "functional", "conditions": "route oral", "outline": "as §4"}, "HT-29 [25]": {"tested_on": "HT-29", "assay": "Weight change of HT-29 tumor cells in mice at 10.2 mg/kg peroral dose, days 15-29 administration", "type": "functional", "conditions": "route oral", "outline": "as §4"}, "NIH3T3 [26]": {"tested_on": "NIH3T3", "assay": "Growth of NIH3T3 cell colonies in soft agar with continuous treatment", "type": "functional, cell-based", "conditions": "Mus musculus", "outline": "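Soft agar cloning used PDGF-B-transfected NIH3T3 (NIH3T3/PDGF) cells. Cells were exposed 3 days to a concentration series, then plated in soft agar with the matching compound concentration kept present. Colonies were stained and counted after two weeks. IC50; mean of two experiments, each in duplicate.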"}, "NIH3T3 [27]": {"tested_on": "NIH3T3", "assay": "Growth of NIH3T3 cell colonies in soft agar with discontinued treatment", "type": "functional, cell-based", "conditions": "Mus musculus", "outline": "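PDGF-B-transfected NIH3T3 (NIH3T3/PDGF) cells exposed 3 days to a concentration series, washed free of inhibitor, plated in drug-free soft agar; colonies stained and counted after two weeks. IC50; mean of two experiments, each in duplicate.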"}, "NIH3T3/PDGF": {"tested_on": "NIH3T3/PDGF", "assay": "Weight change of NIH3T3/PDGF cell tumors in mice at 9.5 mg/kg peroral dose, days 1-15 administration", "conditions": "route oral"}, "C6 glioma": {"tested_on": "C6 glioma", "assay": "Difference in days for treated (T) and control (C) C6 glioma tumors to reach 750 mg in mice at 5 mg/kg peroral dose, days 1-15 administration", "conditions": "route oral"}, "Mus musculus [28]": {"tested_on": "Mus musculus", "assay": "Net reduction in tumor burden between first and last treatments in PDGF-transfected fibroblast cells in mice at 9.5 mg/kg peroral dose, days 1-15 administration", "conditions": "route oral"}, "Mus musculus [29]": {"tested_on": "Mus musculus", "assay": "Difference in days for treated (T) and control (C) PDGF-transfected fibroblast tumors to reach 750 mg in mice at 9.5 mg/kg peroral dose, days 1-15 administration", "conditions": "route oral"}}}
{"smiles": "CCN(CC)CCOc1ccc(Nc2ncc3cc(-c4c(Cl)cccc4Cl)c(=O)n(C)c3n2)cc1", "note": "[PD-0166285]", "values": [{"measurement": "IC50", "setting": "C6 [1]", "value": 120, "unit": "nM"}, {"measurement": "IC50", "setting": "C6 [2]", "value": 340, "unit": "nM"}, {"measurement": "T-C", "setting": "SK-OV-3 [3]", "value": 10.6, "unit": "days"}, {"measurement": "T-C", "setting": "Mus musculus [4]", "value": 2.2, "unit": "days"}, {"measurement": "T-C", "setting": "HT-29 [5]", "value": 9.6, "unit": "days"}, {"measurement": "T-C", "setting": "MCF7 [6]", "value": 1.1, "unit": "days"}, {"measurement": "T-C", "setting": "C6 [7]", "value": 0.4, "unit": "days"}, {"measurement": "Net cell kill", "setting": "COLO 205 [8]", "value": -0.7, "unit": "log10"}, {"measurement": "T-C", "setting": "COLO 205 [9]", "value": 0.6, "unit": "days"}, {"measurement": "Net cell kill", "setting": "HT-29 [10]", "value": -0.2, "unit": "log10"}, {"measurement": "Net cell kill", "setting": "MCF7 [11]", "value": -0.6, "unit": "log10"}, {"measurement": "Net cell kill", "setting": "SK-OV-3 [12]", "value": -0.1, "unit": "log10"}, {"measurement": "Net cell kill", "setting": "Mus musculus [13]", "value": -1.8, "unit": "log10"}, {"measurement": "Net cell kill", "setting": "A-431 [14]", "value": -0.5, "unit": "log10"}, {"measurement": "Net cell kill", "setting": "C6 [15]", "value": -1, "unit": "log10"}, {"measurement": "Net cell kill", "setting": "C6 [16]", "value": -0.8, "unit": "log10"}, {"measurement": "T-C", "setting": "A-431 [17]", "value": 3.7, "unit": "days"}, {"measurement": "Weight change", "setting": "SK-OV-3 [18]", "value": -4, "unit": "g"}, {"measurement": "Weight change", "setting": "Mus musculus [19]", "value": -0.4, "unit": "g"}, {"measurement": "Weight change", "setting": "MCF7 [20]", "value": "Weight gain"}, {"measurement": "Weight change", "setting": "A-431 [21]", "value": -3.1, "unit": "g"}, {"measurement": "Weight change", "setting": "C6 [22]", "value": "Weight gain"}, {"measurement": "Weight change", "setting": "C6 [23]", "value": -0.1, "unit": "g"}, {"measurement": "Weight change", "setting": "COLO 205 [24]", "value": -4, "unit": "g"}, {"measurement": "Weight change", "setting": "HT-29 [25]", "value": 0, "unit": "g"}, {"measurement": "IC50", "setting": "NIH3T3 [26]", "value": 1.1, "unit": "nM"}, {"measurement": "IC50", "setting": "NIH3T3 [27]", "value": 10, "unit": "nM"}, {"measurement": "Weight change", "setting": "NIH3T3/PDGF", "value": -4.1, "unit": "g"}, {"measurement": "T-C", "setting": "C6 glioma", "value": 0.3, "unit": "days"}, {"measurement": "Net cell kill", "setting": "Mus musculus [28]", "value": -1.6, "unit": "log10"}, {"measurement": "T-C", "setting": "Mus musculus [29]", "value": 3.3, "unit": "days"}]}
